ChEMBL document CHEMBL5058577, “EUbOPEN Chemogenomics Library 2 (Multiplex)” (2022)

Test system: U2OS
Assay: Multiplex assay against U2OS
Type: toxicity, cell-based
Conditions: human
How it was run: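 Cells were classed with CellPathfinder machine-learning gating, first as Hoechst high-intensity objects or normal cells, then (normal cells) as healthy, pyknosed or fragmented nuclei, and finally (pyknosed cells) as mitotic or apoptotic. Staining of live cells at seeding used Hoechst33342, BioTracker Green Microtubule Cytoskeleton Dye, MitoTracker Red and Annexin V Alexa Fluor 680, with imaging on a CQ1 microscope at 37°C and 5% CO2 after compound addition. Tubulin, mitochondrial-mass and membrane-permeability phenotypes are per cents of healthy-nucleus cells.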

[1] = 12 h, 1 µM, compound concentration 1 uM, replicate 1
[2] = 12 h, 1 µM, compound concentration 1 uM, replicate 2
[3] = 12 h, 10 µM, compound concentration 10 uM, replicate 1
[4] = 12 h, 10 µM, compound concentration 10 uM, replicate 2
[5] = 24 h, 1 µM, compound concentration 1 uM, replicate 1
[6] = 24 h, 1 µM, compound concentration 1 uM, replicate 2
[7] = 24 h, 10 µM, compound concentration 10 uM, replicate 1
[8] = 24 h, 10 µM, compound concentration 10 uM, replicate 2
[9] = 48 h, 1 µM, compound concentration 1 uM, replicate 1
[10] = 48 h, 1 µM, compound concentration 1 uM, replicate 2
[11] = 48 h, 10 µM, compound concentration 10 uM, replicate 1
[12] = 48 h, 10 µM, compound concentration 10 uM, replicate 2

With `O=C(O)Cc1ccccc1Nc1c(Cl)cccc1Cl` [DICLOFENAC] the “Population Apoptotic (%)” value [1] was 90%, the “Population Fragmented Nuclei (%)” value [1] was 15% and the “Population Healthy Nuclei (%)” value [1] was 78%. For the same compound, the “Population Hoechst High Intensity Objects (%)” value [1] was 5%, the “Population Membrane Permeable-Phenotype (%)” value [1] was 4% and the “Population Mitochondria Different-Phenotype (%)” value [1] was 4%. The “Population Mitotic Cells (%)” value [1] was 10%, the “Population Normal (%)” value [1] was 94% and the “Population Pyknosed Nuclei (%)” value [1] was 6%. The “Population Tubulin-Different-Phenotype (%)” value [1] was 4%, the “Total Cell Count” value [1] was 164 and the “Population Apoptotic (%)” value [2] was 84%. For the same compound, the “Population Fragmented Nuclei (%)” value [2] was 13%, the “Population Healthy Nuclei (%)” value [2] was 76% and the “Population Hoechst High Intensity Objects (%)” value [2] was 0%. The “Population Membrane Permeable-Phenotype (%)” value [2] was 5%, the “Population Mitochondria Different-Phenotype (%)” value [2] was 2% and the “Population Mitotic Cells (%)” value [2] was 15%. The “Population Normal (%)” value [2] was 99%, the “Population Pyknosed Nuclei (%)” value [2] was 10% and the “Population Tubulin-Different-Phenotype (%)” value [2] was 2%. The “Population Apoptotic (%)” value [3] was 75%, the “Population Fragmented Nuclei (%)” value [3] was 20% and the “Population Healthy Nuclei (%)” value [3] was 68%. For the same compound, the “Population Hoechst High Intensity Objects (%)” value [3] was 2%, the “Population Membrane Permeable-Phenotype (%)” value [3] was 8% and the “Population Mitochondria Different-Phenotype (%)” value [3] was 4%. For the same compound, the “Population Mitotic Cells (%)” value [3] was 25%, the “Population Normal (%)” value [3] was 97% and the “Population Pyknosed Nuclei (%)” value [3] was 11%. The “Population Tubulin-Different-Phenotype (%)” value [3] was 4%, the “Total Cell Count” value [3] was 258 and the “Population Apoptotic (%)” value [4] was 72%. The “Population Fragmented Nuclei (%)” value [4] was 14%, the “Population Healthy Nuclei (%)” value [4] was 76% and the “Population Hoechst High Intensity Objects (%)” value [4] was 3%. The “Population Mitochondria Different-Phenotype (%)” value [4] was 3%, the “Population Mitotic Cells (%)” value [4] was 27% and the “Population Normal (%)” value [4] was 96%. For the same compound, the “Population Pyknosed Nuclei (%)” value [4] was 9%, the “Population Tubulin-Different-Phenotype (%)” value [4] was 8% and the “Population Apoptotic (%)” value [5] was 92%. For the same compound, the “Population Fragmented Nuclei (%)” value [5] was 15%, the “Population Healthy Nuclei (%)” value [5] was 76% and the “Population Hoechst High Intensity Objects (%)” value [5] was 4%. For the same compound, the “Population Membrane Permeable-Phenotype (%)” value [5] was 2%, the “Population Mitochondria Different-Phenotype (%)” value [5] was 2% and the “Population Mitotic Cells (%)” value [5] was 7%. For the same compound, the “Population Normal (%)” value [5] was 95%, the “Population Pyknosed Nuclei (%)” value [5] was 7% and the “Population Tubulin-Different-Phenotype (%)” value [5] was 2%. For the same compound, the “Total Cell Count” value [5] was 191, the “Population Apoptotic (%)” value [6] was 87% and the “Population Fragmented Nuclei (%)” value [6] was 19%. The “Population Healthy Nuclei (%)” value [6] was 70%, the “Population Hoechst High Intensity Objects (%)” value [6] was 3% and the “Population Membrane Permeable-Phenotype (%)” value [6] was 5%. For the same compound, the “Population Mitotic Cells (%)” value [6] was 12%, the “Population Normal (%)” value [6] was 96% and the “Population Pyknosed Nuclei (%)” value [6] was 10%. For the same compound, the “Total Cell Count” value [6] was 165, the “Population Apoptotic (%)” value [7] was 72% and the “Population Fragmented Nuclei (%)” value [7] was 17%. The “Population Healthy Nuclei (%)” value [7] was 72%, the “Population Hoechst High Intensity Objects (%)” value [7] was 0% and the “Population Membrane Permeable-Phenotype (%)” value [7] was 3%. The “Population Mitochondria Different-Phenotype (%)” value [7] was 1%, the “Population Mitotic Cells (%)” value [7] was 27% and the “Population Normal (%)” value [7] was 99%. The “Population Pyknosed Nuclei (%)” value [7] was 10%, the “Population Tubulin-Different-Phenotype (%)” value [7] was 2% and the “Total Cell Count” value [7] was 311. The “Population Apoptotic (%)” value [8] was 81%, the “Population Fragmented Nuclei (%)” value [8] was 15% and the “Population Healthy Nuclei (%)” value [8] was 77%. For the same compound, the “Population Hoechst High Intensity Objects (%)” value [8] was 1%, the “Population Membrane Permeable-Phenotype (%)” value [8] was 5% and the “Population Mitochondria Different-Phenotype (%)” value [8] was 2%. For the same compound, the “Population Mitotic Cells (%)” value [8] was 18%, the “Population Normal (%)” value [8] was 98% and the “Population Pyknosed Nuclei (%)” value [8] was 7%. The “Population Tubulin-Different-Phenotype (%)” value [8] was 4%, the “Total Cell Count” value [8] was 153 and the “Population Apoptotic (%)” value [9] was 100%. For the same compound, the “Population Fragmented Nuclei (%)” value [9] was 17%, the “Population Healthy Nuclei (%)” value [9] was 71% and the “Population Hoechst High Intensity Objects (%)” value [9] was 4%. For the same compound, the “Population Membrane Permeable-Phenotype (%)” value [9] was 4%, the “Population Mitochondria Different-Phenotype (%)” value [9] was 2% and the “Population Mitotic Cells (%)” value [9] was 0%. For the same compound, the “Population Normal (%)” value [9] was 95%, the “Population Pyknosed Nuclei (%)” value [9] was 10% and the “Population Tubulin-Different-Phenotype (%)” value [9] was 2%. The “Total Cell Count” value [9] was 271, the “Population Apoptotic (%)” value [10] was 83% and the “Population Fragmented Nuclei (%)” value [10] was 15%. For the same compound, the “Population Healthy Nuclei (%)” value [10] was 70%, the “Population Hoechst High Intensity Objects (%)” value [10] was 3% and the “Population Mitochondria Different-Phenotype (%)” value [10] was 4%. The “Population Mitotic Cells (%)” value [10] was 16%, the “Population Normal (%)” value [10] was 96% and the “Population Pyknosed Nuclei (%)” value [10] was 14%. The “Population Tubulin-Different-Phenotype (%)” value [10] was 4%, the “Total Cell Count” value [10] was 216 and the “Population Apoptotic (%)” value [11] was 86%. For the same compound, the “Population Fragmented Nuclei (%)” value [11] was 16%, the “Population Healthy Nuclei (%)” value [11] was 73% and the “Population Hoechst High Intensity Objects (%)” value [11] was 2%. For the same compound, the “Population Membrane Permeable-Phenotype (%)” value [11] was 6%, the “Population Mitochondria Different-Phenotype (%)” value [11] was 1% and the “Population Mitotic Cells (%)” value [11] was 13%. For the same compound, the “Population Normal (%)” value [11] was 97%, the “Population Pyknosed Nuclei (%)” value [11] was 10% and the “Population Tubulin-Different-Phenotype (%)” value [11] was 2%. The “Total Cell Count” value [11] was 436, the “Population Apoptotic (%)” value [12] was 100% and the “Population Fragmented Nuclei (%)” value [12] was 12%. The “Population Healthy Nuclei (%)” value [12] was 75%, the “Population Hoechst High Intensity Objects (%)” value [12] was 1% and the “Population Mitotic Cells (%)” value [12] was 0%. The “Population Normal (%)” value [12] was 98%, the “Population Pyknosed Nuclei (%)” value [12] was 11% and the “Population Tubulin-Different-Phenotype (%)” value [12] was 6%. For the same compound, the “Total Cell Count” value [12] was 220.
